Test results published in ChEMBL document CHEMBL4732105, “First orally bioavailable prodrug of proteolysis targeting chimera (PROTAC) degrades cyclin-dependent kinases 2/4/6 in vivo” (Eur J Med Chem, 2021).
The source made the active and inactive calls. The calls are words filed in the database; no cut-off is given here.

Legend:
A-375 [1] = experiment: Induction of apoptosis in human A-375 cells incubated for 48 hrs by Annexin V-FITC/PI staining based flow cytometry; type: functional, cell-based; details: dose nM <=1000, time 48.0 hrs
[2] = target: T1, Protein cereblon/Cyclin-dependent kinase 2 (Mus musculus) (UniProt P97377+Q8C7D2); experiment: Protac activity at CRBN/CDK2 in mouse B16F10 cells assessed as induction of CDK2 protein degradation at 100 nM for 6 hrsin presence of Pomalidomide by Western blot analysis; type: cell-based; details: B16-F10, time 6.0 hrs
T1 sequence (Q8C7D2 whole entry, looked up, other chains not shown): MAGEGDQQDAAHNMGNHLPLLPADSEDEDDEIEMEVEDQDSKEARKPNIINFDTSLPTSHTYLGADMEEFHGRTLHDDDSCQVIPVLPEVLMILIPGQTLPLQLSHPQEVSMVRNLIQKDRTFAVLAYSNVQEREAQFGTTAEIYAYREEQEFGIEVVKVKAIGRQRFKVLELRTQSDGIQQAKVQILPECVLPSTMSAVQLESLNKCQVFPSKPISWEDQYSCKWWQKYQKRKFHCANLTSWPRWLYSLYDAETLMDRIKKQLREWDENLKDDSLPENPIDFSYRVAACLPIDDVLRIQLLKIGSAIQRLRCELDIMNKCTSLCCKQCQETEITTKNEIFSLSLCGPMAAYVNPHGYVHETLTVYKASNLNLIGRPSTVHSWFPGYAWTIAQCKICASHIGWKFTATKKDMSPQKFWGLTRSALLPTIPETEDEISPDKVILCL
Method in brief: (§1)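 B16F10 cells pre-treated 2 h with DMSO, pomalidomide (10 μM), MG132 (20 μM) or a parent CDK ligand, then exposed to 100 nM degrader for 6 h. CDK2/4/6 protein levels read by western blot.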

[3] = target: T2, Protein cereblon/Cyclin-dependent kinase 4 (Mus musculus) (UniProt P30285+Q8C7D2); experiment: Protac activity at CRBN/CDK4 in mouse B16F10 cells assessed as induction of CDK4 protein degradation after 12 hrs by Western blot analysis; type: cell-based; details: B16-F10, dose 62.5-1000 nM
T2 sequence (P30285 whole entry, looked up): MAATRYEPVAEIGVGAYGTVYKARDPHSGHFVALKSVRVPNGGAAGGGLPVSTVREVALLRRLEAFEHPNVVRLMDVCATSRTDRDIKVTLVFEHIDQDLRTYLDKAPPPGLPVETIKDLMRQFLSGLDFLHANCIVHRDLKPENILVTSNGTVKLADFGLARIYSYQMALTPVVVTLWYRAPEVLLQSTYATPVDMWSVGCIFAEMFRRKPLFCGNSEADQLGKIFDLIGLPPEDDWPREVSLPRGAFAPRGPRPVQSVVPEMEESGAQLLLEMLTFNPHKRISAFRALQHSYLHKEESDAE
T2 sequence (Q8C7D2 whole entry, looked up): as the sequence (Q8C7D2 whole entry, looked up, other chains not shown) above
Method in brief: (§2)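 B16F10 and A375 cells treated with DMSO or serial dilutions of compound for 12 h (concentration series), or for the indicated times (time course). CDK2, CDK4 and CDK6 protein levels determined by western blot.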

B16-F10 [4] = experiment: Induction of apoptosis in mouse B16F10 cells assessed as viable cells at 250 nM incubated for 48 hrs by Annexin V-FITC/PI staining based flow cytometry (reference value: 95.9%); type: functional; details: read-out: Activity
A-375 [5] = experiment: Induction of apoptosis in human A-375 cells assessed as early apoptotic cells at 500 nM incubated for 48 hrs by Annexin V-FITC/PI staining based flow cytometry (reference value: 2.82%); type: functional
A-375 [6] = experiment: Induction of cell cycle arrest in human A-375 cells assessed as accumulation at G1 phase at 1000 uM incubated for 48 hrs by propidium iodide staining based flow cytometry (reference value: 58.26%); type: functional
Method in brief: (§3)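 Tumor cells incubated 48 h in complete medium with compound or DMSO at various concentrations, stained with propidium iodide, and DNA content read by flow cytometry. G0/G1, S and G2/M fractions reported; mean ± SD, n = 3, Student's t-test.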

A-375 [7] = experiment: Induction of apoptosis in human A-375 cells assessed as decrease in Bcl-2 level upto 2000 nM incubated for 48 hrs by Western blot analysis; type: functional, cell-based; details: dose nM <=2000, time 48.0 hrs
Method in brief: (§4)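 A375 and B16F10 cells incubated with compound for 48 h. Cleaved caspase-3, cleaved PARP, total P53, Bcl-2 and Bax measured by western blot.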

[8] = target: T3, Protein cereblon/Cyclin-dependent kinase 6 (Mus musculus) (UniProt Q8C7D2+Q64261); experiment: Protac activity at CRBN/CDK6 in mouse B16F10 cells assessed as induction of CDK6 protein degradation at 100 nM for 6 hrs in presence of proteasome inhibitor MG132 by Western blot analysis; type: cell-based; details: B16-F10; method in brief: as §1
T3 sequence (Q64261 whole entry, looked up): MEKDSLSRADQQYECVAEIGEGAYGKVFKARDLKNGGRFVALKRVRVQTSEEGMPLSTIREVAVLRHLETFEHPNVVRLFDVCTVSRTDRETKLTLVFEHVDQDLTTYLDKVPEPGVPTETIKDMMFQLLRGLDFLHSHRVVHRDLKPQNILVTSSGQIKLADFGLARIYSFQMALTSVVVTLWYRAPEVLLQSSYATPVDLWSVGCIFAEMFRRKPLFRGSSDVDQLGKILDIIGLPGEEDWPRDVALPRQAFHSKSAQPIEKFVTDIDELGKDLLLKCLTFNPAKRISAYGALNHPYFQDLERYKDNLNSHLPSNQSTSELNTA
T3 sequence (Q8C7D2 whole entry, looked up): as the sequence (Q8C7D2 whole entry, looked up, other chains not shown) above

A-375 [9] = experiment: Induction of apoptosis in human A-375 cells assessed as increase in bax level upto 2000 nM incubated for 48 hrs by Western blot analysis; type: functional, cell-based; details: dose nM <=2000, time 48.0 hrs; method in brief: as §4
[10] = target: T2, Protein cereblon/Cyclin-dependent kinase 4 (Mus musculus); experiment: Protac activity at CRBN/CDK4 in mouse B16F10 cells assessed as induction of CDK4 protein degradation at 100 nM for 6 hrs in presence of proteasome inhibitor MG132 by Western blot analysis; type: cell-based; details: B16-F10; method in brief: as §1
[11] = target: T1, Protein cereblon/Cyclin-dependent kinase 2 (Mus musculus); experiment: Protac activity at CRBN/CDK2 in mouse B16F10 cells assessed as induction of CDK2 protein degradation at 500 nM by Western blot analysis; type: cell-based; details: B16-F10, time hrs <=12, TDE = time-dependent effect; method in brief: as §2
B16-F10 [12] = experiment: Induction of apoptosis in mouse B16F10 cells assessed as necrotic cells at 125 nM incubated for 48 hrs by Annexin V-FITC/PI staining based flow cytometry (reference value: 0.21%); type: functional
A-375 [13] = experiment: Cytotoxicity against human A375 cells assessed as reduction in cell viability after 72 hrs by MTT assay; type: functional, cell-based; details: A-375, 72 h
Method in brief: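 Cells exposed to compound for 72 h and viability read by MTT; IC50 from three independent experiments.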

A-375 [14] = experiment: Induction of cell cycle arrest in human A-375 cells assessed as accumulation at G0/G1 phase upto […] incubated for 48 hrs by propidium iodide staining based flow cytometry; type: functional; method in brief: as §3
A-375 [15] = experiment: Induction of apoptosis in human A-375 cells assessed as necrotic cells at 500 nM incubated for 48 hrs by Annexin V-FITC/PI staining based flow cytometry (reference value: 0.602%); type: functional
B16-F10 [16] = experiment: Induction of apoptosis in mouse B16F10 cells assessed as late apoptotic cells at 125 nM incubated for 48 hrs by Annexin V-FITC/PI staining based flow cytometry (reference value: 0.551%); type: functional
[17] = target: Protein cereblon/Cyclin-dependent kinase 2 (Homo sapiens) (UniProt P24941+Q96SW2); experiment: Protac activity at CRBN/CDK2 in human A-375 cells assessed as induction of CDK2 protein degradation at 1000 nM by Western blot analysis; type: cell-based; details: time hrs <=12, TDE = time-dependent effect; method in brief: as §2
A-375 [18] = experiment: Induction of cell cycle arrest in human A-375 cells assessed as accumulation at G2 phase at 500 uM incubated for 48 hrs by propidium iodide staining based flow cytometry (reference value: 12.42%); type: functional; method in brief: as §3
A-375 [19] = experiment: Induction of apoptosis in human A-375 cells assessed as viable cells at 500 nM incubated for 48 hrs by Annexin V-FITC/PI staining based flow cytometry (reference value: 93.3%); type: functional; details: read-out: Activity
[20] = target: Protein cereblon/Cyclin-dependent kinase 6 (Homo sapiens) (UniProt Q00534+Q96SW2); experiment: Protac activity at CRBN/CDK6 in human A-375 cells assessed as induction of CDK6 protein degradation at 1000 nM by Western blot analysis; type: cell-based; details: time hrs <=12, TDE = time-dependent effect; method in brief: as §2
Sequence of Protein cereblon/Cyclin-dependent kinase 6 (Homo sapiens) (Q00534 whole entry, looked up): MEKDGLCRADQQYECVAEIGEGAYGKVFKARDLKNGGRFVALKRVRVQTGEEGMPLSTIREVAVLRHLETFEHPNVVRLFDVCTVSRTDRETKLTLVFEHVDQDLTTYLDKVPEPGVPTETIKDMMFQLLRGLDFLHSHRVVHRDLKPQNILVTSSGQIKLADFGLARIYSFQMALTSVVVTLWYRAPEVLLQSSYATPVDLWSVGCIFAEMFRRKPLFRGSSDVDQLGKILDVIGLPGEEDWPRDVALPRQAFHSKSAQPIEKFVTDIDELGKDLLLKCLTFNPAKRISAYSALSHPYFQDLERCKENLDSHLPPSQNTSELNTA
Sequence of Protein cereblon/Cyclin-dependent kinase 6 (Homo sapiens) (Q96SW2 whole entry, looked up): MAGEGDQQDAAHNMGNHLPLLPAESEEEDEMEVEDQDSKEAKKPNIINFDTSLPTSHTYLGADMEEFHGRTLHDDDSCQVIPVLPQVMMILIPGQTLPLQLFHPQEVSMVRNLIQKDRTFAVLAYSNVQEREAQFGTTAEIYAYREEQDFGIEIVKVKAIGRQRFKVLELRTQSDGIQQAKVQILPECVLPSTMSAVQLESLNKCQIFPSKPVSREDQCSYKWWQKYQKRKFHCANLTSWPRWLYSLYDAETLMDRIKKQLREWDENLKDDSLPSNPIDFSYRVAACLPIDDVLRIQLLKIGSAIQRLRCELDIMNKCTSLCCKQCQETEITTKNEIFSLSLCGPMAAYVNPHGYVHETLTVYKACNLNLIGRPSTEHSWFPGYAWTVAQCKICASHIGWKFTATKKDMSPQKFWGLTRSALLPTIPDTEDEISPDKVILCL

[21] = target: T1, Protein cereblon/Cyclin-dependent kinase 2 (Mus musculus); experiment: Protac activity at CRBN/CDK2 in mouse B16F10 cells assessed as induction of CDK2 protein degradation at 100 nM for 6 hrs in presence of proteasome inhibitor MG132 by Western blot analysis; type: cell-based; details: B16-F10; method in brief: as §1
[22] = target: T3, Protein cereblon/Cyclin-dependent kinase 6 (Mus musculus); experiment: Protac activity at CRBN/CDK6 in mouse B16F10 cells assessed as induction of CDK6 protein degradation at 100 nM for 6 hrsin presence of Ribociclib by Western blot analysis; type: cell-based; details: B16-F10, time 6.0 hrs
A-375 [23] = experiment: Induction of cell cycle arrest in human A-375 cells assessed as accumulation at G2 phase at 1000 uM incubated for 48 hrs by propidium iodide staining based flow cytometry (reference value: 12.42%); type: functional; method in brief: as §3
B16-F10 [24] = experiment: Induction of cell cycle arrest in mouse B16F10 cells assessed as accumulation at G2/M phase upto 100 uM incubated for 48 hrs by propidium iodide staining based flow cytometry; type: functional; details: dose microM <=100, time 48.0 hrs
A-375 [25] = experiment: Induction of apoptosis in human A-375 cells assessed as late apoptotic cells at 250 nM incubated for 48 hrs by Annexin V-FITC/PI staining based flow cytometry (reference value: 3.28%); type: functional
B16-F10 [26] = experiment: Induction of apoptosis in mouse B16F10 cells assessed as late apoptotic cells at 250 nM incubated for 48 hrs by Annexin V-FITC/PI staining based flow cytometry (reference value: 0.551%); type: functional
B16-F10 [27] = experiment: Induction of apoptosis in mouse B16F10 cells assessed as necrotic cells at 250 nM incubated for 48 hrs by Annexin V-FITC/PI staining based flow cytometry (reference value: 0.21%); type: functional

In the case of `CN(C)C(=O)c1cc2cnc(Nc3ccc(C(=O)NCCCCCCNc4cccc5c4C(=O)N(C4CCC(=O)NC4=O)C5=O)cc3)nc2n1C1CCCC1` (configuration not stated), the Activity (A-375 [1]) is reported as “Dose-dependent effect”, the Activity [2] is reported as “inactive” and the Activity [3] is reported as “Dose-dependent effect”. For the same compound, the viability at 0.25 µM (B16-F10 [4]) was 23.4%, the Activity (A-375 [5]) was 9.59% and the Activity (A-375 [6]) was 74.09%. For the same compound, the Activity (A-375 [7]) was “Active”, the Activity [8] was “inactive” and the Activity (A-375 [9]) was “Active”. For the same compound, the Activity [10] was “inactive”, the Activity [11] was “Tde” and the Activity (B16-F10 [12]) was 0.289%. For the same compound, the IC50 (A-375 [13]) was 166 nM, the Activity (A-375 [14]) was “Active” and the Activity (A-375 [15]) was 0.153%. For the same compound, the Activity (B16-F10 [16]) was 6.5%, the Activity [17] was “Tde” and the Activity (A-375 [18]) was 13.67%. The viability at 0.5 µM (A-375 [19]) was 85.2%, the Activity [20] was “Tde” and the Activity [21] was “inactive”. The Activity [22] was “inactive”, the Activity (A-375 [23]) was 16.68% and the Activity (B16-F10 [24]) was “Active”. For the same compound, the Activity (A-375 [25]) was 3.78%, the Activity (B16-F10 [26]) was 6.13% and the Activity (B16-F10 [27]) was 0.14%.
